KCNQ1 pot: potentiates or activates the human KCNQ1 potassium channel | P51787 | B-score at 10 µM | 0.35% of 310,000 active | CHO-K1 KCNQ1, thallium flux FluxOR fluorescence; active compounds read high;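 active = fluorescence ratio B-score, a plate-corrected score, at least three library SD, with initial intensity B-score within 5 SD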
Target sequence (P51787 whole entry, looked up): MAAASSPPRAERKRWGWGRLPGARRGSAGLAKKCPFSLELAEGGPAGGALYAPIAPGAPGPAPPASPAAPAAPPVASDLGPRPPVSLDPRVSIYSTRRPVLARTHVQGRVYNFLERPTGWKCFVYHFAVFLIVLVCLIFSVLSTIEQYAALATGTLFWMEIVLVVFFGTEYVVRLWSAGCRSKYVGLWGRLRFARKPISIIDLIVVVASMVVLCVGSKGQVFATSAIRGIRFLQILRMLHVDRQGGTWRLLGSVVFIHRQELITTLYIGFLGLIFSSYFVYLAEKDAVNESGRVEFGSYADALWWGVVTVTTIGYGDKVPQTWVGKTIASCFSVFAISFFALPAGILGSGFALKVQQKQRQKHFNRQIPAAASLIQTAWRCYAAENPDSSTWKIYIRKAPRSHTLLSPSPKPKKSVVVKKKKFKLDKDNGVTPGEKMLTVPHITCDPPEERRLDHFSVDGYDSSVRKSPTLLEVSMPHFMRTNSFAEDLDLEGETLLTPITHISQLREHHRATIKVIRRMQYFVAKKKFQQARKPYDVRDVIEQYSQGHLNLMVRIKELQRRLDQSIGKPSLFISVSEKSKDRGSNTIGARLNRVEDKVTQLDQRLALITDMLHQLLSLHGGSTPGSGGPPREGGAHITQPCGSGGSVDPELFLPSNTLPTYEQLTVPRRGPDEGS
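assay system = KCNQ1-transfected CHO-K1 cells | medium = assay buffer with matched DMSO | probe or stimulus = depolarizing K+/Tl+ stimulus, K2SO4 and Tl2SO4 each 12.5 mM in 5x stock | dosing = single dose | incubation = dye 90 min, compound 20 min, room temperature | detection = kinetic FluxOR fluorescence, 10 s baseline plus 110 s post-stimulus | evaluation = ratio B score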
KCNQ1 block: human KCNQ1 channel inhibition; CHO-K1 KCNQ1, FluxOR thallium flux fluorescence; active compounds read high; AID 2642; 1.3% of 310,000 active; B-score at 10 µM;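 active = compounds whose thallium flux B-score, printed positive for inhibition, exceeds three library SD while starting fluorescence stays within three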;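 note: channel opened by potassium depolarization with thallium stimulus after 20 min compound exposure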
KCNK9 block: blocks the human KCNK9 two-pore domain potassium channel; Q9NPC2; HEK293 KCNK9, FluxOR thallium flux fluorescence; active compounds read low; B-score at 10 µM; 1.2% of 310,000 active; AID 488922;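 active = ratio B-score over 3 SD below the library mean, with starting fluorescence within 5 SD of its mean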;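 note: negative B-score means less thallium flux so channel inhibition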
hERG protect: compounds protecting human hERG from proarrhythmic drug block; Q12809; CHO-hERG, FluxOR thallium flux, dofetilide IC70 present; activation (rescue from dofetilide block), less the hit threshold, % at 10 µM; 0.51% of 310,000 active;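 active = activation above the mean of controls blocked by dofetilide plus 5 SD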;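 note: thallium influx through hERG after potassium depolarization seen as dye fluorescence rise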
Kir21 block: blocks the mouse Kir2.1 inward-rectifier potassium channel; P35561; HEK293-Kir2.1, FluxOR thallium flux fluorescence; active compounds read low; B-score at 10 µM; 0.85% of 310,000 active; AID 1672;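 active = fluorescence ratio B-score at or below minus 3 SD of library scores, with starting-brightness B-score within 2 SD, cut at about -4.2 in these data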;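 note: channel flux triggered by added potassium and thallium sulfate stimulus; B-score of peak minus minimum fluorescence over baseline after thallium stimulus; more negative B-score means stronger Kir2.1 block with less thallium influx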
KCNK3 inh: human KCNK3 channel inhibition, primary screen | O14649 | CHO-KCNK3 thallium flux, FluxOR fluorescence; active compounds read low | B-score at 10 µM | 0.84% of 340,000 active;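 active = B-score under library mean minus 4 SD, starting fluorescence ratio at most library mean plus 5 SD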;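 note: more negative B-score means stronger inhibition of thallium flux through KCNK3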
KCNK9 inh conf: confirmation of human KCNK9 potassium channel inhibitors. shares compounds with KCNK9 block. HEK293 KCNK9 cells, FluxOR thallium flux fluorescence. inhibition, % at 10 µM. 43% of 4,900 active. AID 492992;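 active = thallium signal inhibited by more than 5 SD of the compound-free buffer control wells, on both duplicate plates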
Kir21 sel: mouse Kir2.1 off-target activity of KCNK9 modulators; shares compounds with KCNK9 block; Kir2.1 cells, FluxOR thallium flux fluorescence; inhibition, % at 10 µM; 4% of 4,900 active; AID 492993;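 active = thallium signal drop more than 5 SD beyond the mean of the no-compound control wells, seen in both duplicate plates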;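 note: signal is fluorescence rise after thallium addition divided by baseline fluorescence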
KCNK9 uninduced: second check of KCNK9 modulator effects in non-induced HEK293 cells; AID 492997; shares compounds with KCNK9 block; 40% of 4,900 active; inhibition, % at 10 µM; FluxOR thallium flux;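 active = thallium signal drop beyond 5 SD of the untreated control mean, on both duplicate plates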
KCNK3 confirm: confirmation of human KCNK3 two-pore domain potassium channel inhibitors; shares compounds with KCNK3 inh; CHO-KCNK3 thallium flux, FluxOR fluorescence; 0% buffer, 100% carvedilol maximal block; ratio percent of control, % at 10 µM; 99% of 2,400 active;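 active = ratio percent of control, averaged over triplicates, above buffer control mean plus 5 SD, cut at about 64% in these data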;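 note: ratio is the fluorescence rise from min to max over baseline after thallium stimulus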
KCNK3 noninduced: activity in cells without induced KCNK3 expression; shares compounds with KCNK3 inh; non-induced KCNK3 parental cells, FluxOR thallium flux; active compounds read low; thallium flux ratio (lower = more inhibition) at 10 µM; 40% of 2,400 active; AID 651747;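 active = thallium flux ratio, averaged over three wells, more than 5 SD below the buffer control mean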;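 note: host cells are CHO cells without KCNK3 induction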
A number is an active result; i = inactive; nt = no result shown. Compounds with a hit are over-represented: about 3.7% of the library has one in this group of screens.

SMILES | KCNQ1 pot | KCNQ1 block | KCNK9 block | hERG protect | Kir21 block | KCNK3 inh | KCNK9 inh conf | Kir21 sel | KCNK9 uninduced | KCNK3 confirm | KCNK3 noninduced
CCCOC(=O)c1ccc(NC(=O)CN(C)Cc2cccs2)cc1 | i | i | -12 | i | i | -10 | 50% | i | i | 94 | i
CC1(CNC(=O)C(=O)NCC2(C)CO2)CO1 (stereo not drawn) | nt | nt | nt | nt | nt | i | nt | nt | nt | nt | nt
Cc1nc2sccc2c(=O)n1-c1cccc(Cl)c1 | i | i | i | i | i | i | nt | nt | nt | nt | nt
Cc1ccc(NC(=O)c2cnn(-c3ccccc3)c2C)cc1 | i | i | i | i | i | i | nt | nt | nt | nt | nt
O=C(C(c1ccccc1)c1ccccc1)N1CCCc2ccccc21 | i | i | -11 | i | i | i | 44% | i | 42% | nt | nt
COc1ccccc1C(c1nnnn1C(C)(C)C)N1CCN(Cc2ccncc2)CC1 (stereo not drawn) | i | i | -19 | i | i | -9.2 | 76% | i | 34% | 116 | i
O=C(CN(C(=O)c1ccccc1Cl)C1CCCCC1)Nc1ccc(Cl)c([N+](=O)[O-])c1 | i | 8 | -11 | i | i | i | 36% | i | 29% | 98 | 0.16
Cc1ccc(NC(=O)CNC(=O)c2ccco2)cc1 | i | i | i | i | i | i | nt | nt | nt | nt | nt
COc1cc(/C=C2\SC(=Nc3ccccc3)N(CCc3c[nH]c4ccccc34)C2=O)ccc1OC(C)C(=O)O (stereo not drawn) | i | i | i | i | i | i | nt | nt | nt | nt | nt
Cc1ccc(C)c(N2CCN(C3CCCCC3NS(=O)(=O)c3ccccc3)CC2)c1 (stereo not drawn) | i | 8 | -16 | i | i | -12 | 52% | i | 31% | nt | nt
Cc1cc(OCc2cc(C(=O)N(C)CCOc3ccccc3)no2)cc(C)c1Cl | i | i | i | i | i | i | i | i | i | nt | nt
COC(=O)c1cc2sccc2n1Cc1nc(-c2cccc(Cl)c2)oc1C | i | i | -8.49 | i | i | -8.7 | 28.0% | i | 30.5% | 93.3 | i
CCOC(=O)c1ccc(Nc2nc(N)c3cc(OC)c(OC)cc3n2)cc1 | i | i | i | i | i | i | nt | nt | nt | nt | nt
CCCN=C1N/C(=C\c2ccco2)C(=O)N1c1ccccc1 | i | i | i | i | i | i | nt | nt | nt | nt | nt
COCCNC(=S)N(CCc1c(C)[nH]c2ccccc12)Cc1ccco1 | i | i | i | i | -4.66 | i | i | i | i | nt | nt
CCOC(=O)C1CCCN(Cc2cc(Br)c(OC)cc2OC)C1 (stereo not drawn) | i | i | i | i | i | i | i | i | i | nt | nt
CC1(C)C2CCC1(C)C(SC(=N)N)C2 (stereo not drawn) | nt | nt | nt | nt | nt | i | nt | nt | nt | nt | nt
COc1ccc(-c2cc(C(=O)OCC(=O)c3ccc(C)c([N+](=O)[O-])c3)c3ccccc3n2)cc1 | i | i | i | i | i | i | nt | nt | nt | nt | nt
CCN(CC)C(=O)C1CCCN(c2ccc([N+](=O)[O-])cc2/C=N/NC(=O)c2cccc(Br)c2)C1 (stereo not drawn) | i | i | -12.5 | i | i | i | 41.5% | i | 32.0% | 134.3 | 0.132
CCOc1cc(-c2nc(-c3ccccc3)c(-c3cc([N+](=O)[O-])ccc3C)[nH]2)ccc1O | i | 7 | -12.3 | i | i | -9.65 | 55.5% | i | i | 123.7 | 0.12
COc1cc(/C=C(\C#N)C(=O)NCCc2ccccc2)cc(OC)c1O | i | i | i | i | i | i | nt | nt | nt | nt | nt
CCOC(=O)c1c(NC(=O)C(C)OC(=O)C2=COCCO2)sc2c1CCCC2 (stereo not drawn) | nt | nt | nt | nt | nt | i | nt | nt | nt | nt | nt
